For series [1], the system named is Staphylococcus aureus. Put plainly: (§1) Compound was tested in vitro for antibacterial activity against Staphylococcus aureus, pen-res A-9606. It is filed as functional. Summed up: (§2)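 MIC by serial 2-fold dilution in Mueller-Hinton agar, or in broth. Agar surface or broth was inoculated with an appropriately diluted 18–24-h broth culture. Incubation was 37 °C for 17 h. The MIC was the lowest concentration that inhibited visible growth.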

The subject of the next series is Escherichia coli. Nature of the series: Compound was tested in vitro for antibacterial activity against Escherichia coli A-15119. It counts as functional. Summed up:
as §2

The test system of the next series is Proteus vulgaris. Nature of the series: Compound was tested in vitro for antibacterial activity against Proteus vulgaris A-21559. It is filed as functional. Summed up:
as §2

The next series has as its system Enterobacter cloacae. Put plainly: Compound was tested in vitro for antibacterial activity against Enterobacter cloacae A-9695. It is filed as functional. Summed up:
as §2

The next series concerns Pseudomonas aeruginosa. Nature of the series: Compound was tested in vitro for antibacterial activity against Pseudomonas aeruginosa. It is filed as functional. In a few lines:
as §2

The subject of a further series is Serratia marcescens. Put plainly: Compound was tested in vitro for antibacterial activity against Serratia marcescens A-20019. It counts as functional. Summed up: as §2
For another series, the species on record is Sus scrofa. Nature of the series: Compound was evaluated for the rate of hydrolysis by renal dipeptidase relative to hog renal dipeptidase. The note with it: pig; in the assay text read “relative to imipenem” for “relative to hog renal dipeptidase”. It counts as ADME. Summed up: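 Purified hog renal dipeptidase. Substrate was 0.10 mM carbapenem in 50 mM MOPS, pH 7.1, freshly prepared. λmax and ε came from the UV difference spectrum before and after β-lactam cleavage by hydroxylamine at 25 °C. Spontaneous absorbance change was followed at 25 °C, then enzyme was added to give ≥10^-4 AU/s. The corrected rate was converted to nmol min^-1 (mL enzyme)^-1 and expressed relative to imipenem.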

In series [2] the test system is Staphylococcus aureus. The description is as §1. It is filed as functional, staphylococcus aure. In a few lines: as §2

Values after ≈ are worked out from the molar mass of the structure shown.

As to `CC(O)[C@H]1C(=O)N2C(C(=O)O)=C(SCc3ccncc3)CC12` (some centres not stated), the minimal inhibitory concentration (MIC) (as a rule, the lowest concentration found to suppress growth) in the series on Staphylococcus aureus [1] came to 0.03 µg/mL (≈ 0.0936 µM); in the series with Escherichia coli it was 0.03 µg/mL (≈ 0.0936 µM); in the series with Proteus vulgaris it was 0.03 µg/mL (≈ 0.0936 µM); against Enterobacter cloacae, 0.5 µg/mL (≈ 1.56 µM); against Pseudomonas aeruginosa, 32 µg/mL (≈ 99.9 µM); in the series with Serratia marcescens, 0.13 µg/mL (≈ 0.406 µM). The molecule further showed a Relative rate in the series filed under Sus scrofa of 3.84.

Take `CC(O)[C@H]1C(=O)N2C(C(=O)O)=C(SCc3nccn3C)[C@H](C)C12` (some centres not stated): the MIC came to 0.016 µg/mL (≈ 0.0474 µM) against Staphylococcus aureus [1]; 0.008 µg/mL (≈ 0.0237 µM) in the series with Escherichia coli; 0.016 µg/mL (≈ 0.0474 µM) in the series with Proteus vulgaris; 0.016 µg/mL (≈ 0.0474 µM) against Enterobacter cloacae; 16 µg/mL (≈ 47.4 µM) against Pseudomonas aeruginosa; 0.016 µg/mL (≈ 0.0474 µM) in the series with Serratia marcescens. For the same molecule, the Relative rate in the series listed under Sus scrofa stood at 0.94.

With `CC(O)[C@H]1C(=O)N2C(C(=O)[O-])=C(SCc3cc[n+](C)cc3)CC12` (some centres not stated), the MIC amounted to 0.016 µg/mL (≈ 0.0478 µM) in the series with Staphylococcus aureus [1]; 0.03 µg/mL (≈ 0.0897 µM) in the series on Escherichia coli; 0.03 µg/mL (≈ 0.0897 µM) with Proteus vulgaris; 0.5 µg/mL (≈ 1.5 µM) against Pseudomonas aeruginosa; 0.13 µg/mL (≈ 0.389 µM) against Serratia marcescens. This molecule also gave a Relative rate in the series filed under Sus scrofa of 0.84.

As to `CC(O)[C@H]1C(=O)N2C(C(=O)[O-])=C(SCc3n(C)cc[n+]3C)[C@H](C)C12` (some centres not stated), the minimal inhibitory concentration (MIC) with Staphylococcus aureus [1] turned out to be 0.008 µg/mL (≈ 0.0228 µM); in the series with Escherichia coli it was 0.004 µg/mL (≈ 0.0114 µM); with Proteus vulgaris, 0.016 µg/mL (≈ 0.0455 µM); against Enterobacter cloacae, 0.06 µg/mL (≈ 0.171 µM); against Pseudomonas aeruginosa it was 1 µg/mL (≈ 2.85 µM); in the series on Serratia marcescens, 0.03 µg/mL (≈ 0.0854 µM). The molecule also gave a Relative rate in the series filed under Sus scrofa of 0.003.

Consider `CC(O)[C@H]1C(=O)N2C(C(=O)[O-])=C(SCc3cc[n+](C)cc3)[C@H](C)C12` (some centres not stated), for which the MIC against Staphylococcus aureus [1] was 0.016 µg/mL (≈ 0.0459 µM); in the series with Escherichia coli, 0.016 µg/mL (≈ 0.0459 µM); in the series with Proteus vulgaris, 0.03 µg/mL (≈ 0.0861 µM); against Enterobacter cloacae it was 0.06 µg/mL (≈ 0.172 µM); with Pseudomonas aeruginosa, 0.5 µg/mL (≈ 1.44 µM); in the series with Serratia marcescens it was 0.03 µg/mL (≈ 0.0861 µM). This molecule also gave a Relative rate in the series filed under Sus scrofa of 0.02.

`Cc1c(CSC2=C(C(=O)[O-])N3C(=O)[C@H](C(C)O)C3C2)ccc[n+]1C` (some centres not stated): the MIC with Staphylococcus aureus [1] stood at 0.016 µg/mL (≈ 0.0459 µM); against Escherichia coli it was 0.008 µg/mL (≈ 0.023 µM); against Proteus vulgaris it was 0.03 µg/mL (≈ 0.0861 µM); against Enterobacter cloacae, 0.016 µg/mL (≈ 0.0459 µM); with Pseudomonas aeruginosa it was 0.5 µg/mL (≈ 1.44 µM); with Serratia marcescens, 0.03 µg/mL (≈ 0.0861 µM). The Relative rate in the series listed under Sus scrofa was determined as 0.4.

In the case of `Cc1c(CSC2=C(C(=O)[O-])N3C(=O)[C@H](C(C)O)C3[C@H]2C)ccc[n+]1C` (some centres not stated), the minimum inhibitory concentration (MIC) was 0.016 µg/mL (≈ 0.0441 µM) in the series with Staphylococcus aureus [1]; 0.004 µg/mL (≈ 0.011 µM) against Escherichia coli; 0.03 µg/mL (≈ 0.0828 µM) in the series on Proteus vulgaris; 0.016 µg/mL (≈ 0.0441 µM) against Enterobacter cloacae; 2 µg/mL (≈ 5.52 µM) against Pseudomonas aeruginosa; 0.16 µg/mL (≈ 0.441 µM) against Serratia marcescens. The molecule also came in with a Relative rate in the series listed under Sus scrofa of 0.01.

On to `CC(O)[C@H]1C(=O)N2C(C(=O)[O-])=C(SCc3n(C)cc[n+]3C)CC12` (some centres not stated), for which the MIC in the series on Escherichia coli is 0.008 µg/mL (≈ 0.0237 µM); against Proteus vulgaris, 0.008 µg/mL (≈ 0.0237 µM); in the series with Enterobacter cloacae it was 0.03 µg/mL (≈ 0.0889 µM); with Pseudomonas aeruginosa, 2 µg/mL (≈ 5.93 µM); against Staphylococcus aureus [2], 0.004 µg/mL (≈ 0.0119 µM); in the series with Serratia marcescens, 0.016 µg/mL (≈ 0.0474 µM). Besides, in the series listed under Sus scrofa, the Relative rate stood at 0.2.

On to `C[C@@H](O)[C@H]1C(=O)N2C(C(=O)O)=C(SCCN=CN)C[C@H]12` [IMIPENEM ANHYDROUS], for which the MIC in the series on Staphylococcus aureus [1] turned out to be 0.008 µg/mL (≈ 0.0267 µM); against Escherichia coli it was 0.016 µg/mL (≈ 0.0534 µM); against Proteus vulgaris, 0.03 µg/mL (≈ 0.1 µM); in the series on Enterobacter cloacae it was 0.06 µg/mL (≈ 0.2 µM); in the series on Pseudomonas aeruginosa it was 0.25 µg/mL (≈ 0.835 µM); against Serratia marcescens, 0.03 µg/mL (≈ 0.1 µM). Also, the Relative rate in the series filed under Sus scrofa was 1.

Source of the values: ChEMBL document CHEMBL1124683, “Synthesis and in vitro activity of 1 beta-methyl C-2 quaternary heterocyclic alkylthio carbapenems” (J Med Chem, 1989).
